# Assay results from PMC2292216 (The Journal of Experimental Medicine, 2008).
# How the values were obtained:
# [1] = molecular target: T1, BLT2 (Homo sapiens, UniProt Q9NPC1); experiment: cAMP assay; type: cell-based
# T1 sequence (Q9NPC1 1-358): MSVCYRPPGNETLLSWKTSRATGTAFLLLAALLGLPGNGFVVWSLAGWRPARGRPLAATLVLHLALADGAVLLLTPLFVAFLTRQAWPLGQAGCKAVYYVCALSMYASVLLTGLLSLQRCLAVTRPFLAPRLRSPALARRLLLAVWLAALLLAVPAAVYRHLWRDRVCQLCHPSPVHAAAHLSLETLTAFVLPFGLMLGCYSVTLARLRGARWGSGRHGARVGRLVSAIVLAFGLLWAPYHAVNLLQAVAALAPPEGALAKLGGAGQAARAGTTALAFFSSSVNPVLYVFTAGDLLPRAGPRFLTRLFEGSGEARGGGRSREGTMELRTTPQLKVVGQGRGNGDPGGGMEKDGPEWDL
# [2] = molecular target: T1, BLT2; experiment: Boyden chamber chemotaxis assay of CHO-BLT2 cells; type: cell-based; settings: for concentration required for maximal chemotaxis: Boyden chamber
# [3] = test system: mouse BMMCs; experiment: Chemotaxis; type: cell-based
# Procedure, shortened: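 BMMCs from WT, BLT1-KO and BLT2-KO mice (knockouts backcrossed to BALB/c for 10 generations) grown in RPMI 1640 with 10% fetal calf serum, 0.1 mM nonessential amino acids and 50% WEHI-3 cell-conditioned medium; maturation checked by flow cytometry. Migration toward test compound measured; stem cell factor (via c-kit) as positive control.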
# [4] = molecular target: T1, BLT2; settings: cited from earlier work
# [5] = molecular target: T1, BLT2; experiment: [3H]LTB4 displacement assay, membrane preparations of CHO-BLT2 cells; type: binding
# [6] = molecular target: T2, human BLT1 (Homo sapiens, UniProt Q15722); experiment: Intracellular calcium mobilization in CHO-BLT1 cells; type: cell-based; settings: concentrations as high as 3.3 μM
# [7] = molecular target: T1, BLT2; experiment: IP accumulation assay in COS-7 cells coexpressing BLT2 and G14; type: cell-based
# [8] = molecular target: T3, mouse BLT2 (Mus musculus, UniProt Q9JJL9); experiment: IP accumulation assay in cells cotransfected with mouse BLT2 and G14; type: cell-based
# T3 sequence (Q9JJL9 1-360): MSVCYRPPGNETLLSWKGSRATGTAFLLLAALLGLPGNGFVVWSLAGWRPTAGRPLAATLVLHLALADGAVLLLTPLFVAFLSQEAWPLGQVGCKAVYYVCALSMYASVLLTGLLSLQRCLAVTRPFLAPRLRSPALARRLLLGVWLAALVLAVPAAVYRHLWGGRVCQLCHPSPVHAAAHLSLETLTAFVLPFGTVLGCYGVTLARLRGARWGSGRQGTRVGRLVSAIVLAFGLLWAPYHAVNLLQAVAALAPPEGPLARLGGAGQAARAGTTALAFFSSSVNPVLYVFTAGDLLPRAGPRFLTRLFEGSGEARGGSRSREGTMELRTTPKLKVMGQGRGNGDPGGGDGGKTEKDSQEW
# [9] = molecular target: T2, human BLT1; experiment: cAMP assay; type: cell-based; settings: CHO-BLT1 cells, 50 μM forskolin
# [10] = molecular target: T2, human BLT1; experiment: Boyden chamber chemotaxis assay of CHO-BLT1 cells; type: cell-based
# [11] = molecular target: T1, BLT2; experiment: Cytosensor microphysiometer assay in CHO-BLT2 cells; type: cell-based
# Procedure, shortened: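 CHO cells stably expressing BLT2, with BLT1 and mock transfectants alongside. Proton flux recorded by cytosensor microphysiometer on exposure to lipid extracts from rat, mouse or platelet sources, or to 1-min RP-HPLC fractions (MeOH/H2O/AcOH 70:30:0.01). ATP served as control for endogenous purinergic receptors.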
# [12] = test system: platelets; experiment: Platelet aggregation; type: cell-based; settings: unpublished data
# T2 sequence (Q15722 whole entry): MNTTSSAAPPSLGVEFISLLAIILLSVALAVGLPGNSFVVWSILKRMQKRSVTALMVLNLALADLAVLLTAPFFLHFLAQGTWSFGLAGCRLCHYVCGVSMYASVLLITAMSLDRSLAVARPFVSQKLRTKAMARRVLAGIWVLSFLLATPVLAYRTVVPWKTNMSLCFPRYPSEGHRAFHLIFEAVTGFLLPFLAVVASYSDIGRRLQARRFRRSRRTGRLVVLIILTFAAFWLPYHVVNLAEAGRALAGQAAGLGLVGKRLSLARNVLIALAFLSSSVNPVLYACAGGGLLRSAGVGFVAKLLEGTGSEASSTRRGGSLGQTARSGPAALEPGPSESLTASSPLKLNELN
Compound,migration of BMMCs ([3]; BMMCs from BLT1-KO mice),migration of BMMCs ([3]; BMMCs from BLT2-KO mice),migration of BMMCs ([3]; BMMCs from WT mice),agonist activity at BLT2 [4],concentration required for maximal chemotaxis [2],further results
pertussis toxin,–,–,–,–,–,"effect of pretreatment on 12-HHT-dependent adenylyl cyclase inhibition ([1]; CHO-BLT2 cells, pretreatment): completely blocked; effect of pretreatment on 12-HHT-induced chemotaxis ([2]; pretreatment): completely abolished"
"SCF: stem cell factor, positive control inducing chemotaxis through the c-kit receptor",induced robust chemotaxis,induced robust chemotaxis,induced robust chemotaxis,–,–,–
CCCCC[C@H](O)/C=C/C=C\C/C=C\C/C=C\CCCC(=O)O [15-HETE],–,–,–,weak agonists,–,–
CCCCC/C=C\C[C@H](O)/C=C/C=C\C/C=C\CCCC(=O)O [12-HETE],–,–,–,weak agonists,–,–
"CCCCC[C@H](O)/C=C/C=C/C/C=C\CCCC(=O)O [12-HHT, 12(S)-hydroxyheptadeca-5Z, 8E, 10E–trienoic acid]",migrated in response to 12-HHT,–,migrated in response to 12-HHT,–,30 nM,IC50 [5]: 2.8 nM; calcium mobilization [6]: failed to induce calcium mobilization; EC50 [7]: 5.4 nM; activation of mouse BLT2 by IP accumulation [8]: activated mouse BLT2; IC50 [1]: 1 nM; adenylyl cyclase inhibition [9]: had no effect; chemotaxis [10]: failed to induce chemotaxis; activation of BLT2 in the cytosensor assay [11]: able to activate BLT2; agonistic activity in platelet aggregation [12]: did not display agonistic activity
"CCCCC/C=C\C[C@@H](O)/C=C/C=C/C=C\[C@@H](O)CCCC(=O)O [LTB4, 5(S), 12(R)-dihydroxy-6, 14-cis-8, 10-trans-eicosatetraenoic acid]",–,migrated in response to LTB4,migrated in response to LTB4,–,"> 1,000 nM",–
